Screens from PubChem BioAssay.
A selection: hits, their analogues and other compounds. The true share with any hit is near 2.1%.
LMPTP inh: LMPTP (human) inhibition; P24666; recombinant LMPTP-A, OMFP fluorogenic substrate, fluorescence intensity; inhibition, % at 20 µM; actives 0.22% (n = 360,000); AID 651560;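 active = compounds that cut the enzyme signal by at least half of the control window in the single-dose screen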;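 also: plate controls were DMSO wells with enzyme plus substrate for no effect and substrate without enzyme for full effect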
Target sequence (P24666 whole entry, looked up): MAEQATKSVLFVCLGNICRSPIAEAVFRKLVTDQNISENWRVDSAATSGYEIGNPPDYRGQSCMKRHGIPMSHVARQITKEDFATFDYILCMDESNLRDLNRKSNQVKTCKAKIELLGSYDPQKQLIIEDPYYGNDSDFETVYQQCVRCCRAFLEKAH
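Test system: LMPTP-A, protein tyrosine phosphatase of low molecular weight; Input: 0.625 nM enzyme; Incubation: 50 min dark incubation at room temperature; Signal: endpoint fluorescence intensity from OMFP dephosphorylation; Read-out basis: % inhibition versus control wells.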
STEP block: blocks human striatal-enriched tyrosine phosphatase; P54829; recombinant STEP, OMFP fluorogenic substrate, fluorescence; inhibition, % at 20 µM; actives 0.25% (n = 360,000);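 active = inhibition at 20 µM, scaled per plate between control wells, above about 37%, limit read from the data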;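 also: 0% = DMSO with enzyme and substrate and 100% = substrate only without enzyme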
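System: STEP (striatal-enriched tyrosine phosphatase) enzyme, cell-free; medium: Bis-Tris pH 6.0 buffer with DTT, detergent; dosing: 20 µM, 1% DMSO; times: reaction 20 min, ambient temperature; detection: fluorescence, 480/540 nm; read-out basis: normalized % inhibition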
Scp-1 inhibitor: Scp-1 (human) phosphatase inhibition | Q9GZU7 | inhibition, % at 20 µM | Recombinant Scp1, phosphopeptide, malachite green phosphate absorbance | actives 0.88% (n = 340,000);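 active = inhibition above about 50% at 20 µM, limit read from the data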;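 also: plate controls were DMSO wells with enzyme for no effect and wells lacking enzyme for full effect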
Target sequence (Q9GZU7 76-261 limits assumed): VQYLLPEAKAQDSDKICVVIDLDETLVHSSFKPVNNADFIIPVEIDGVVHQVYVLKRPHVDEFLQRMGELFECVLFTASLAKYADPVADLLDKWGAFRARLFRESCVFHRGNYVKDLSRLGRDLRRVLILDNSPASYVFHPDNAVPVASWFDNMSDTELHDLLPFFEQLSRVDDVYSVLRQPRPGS
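assay system = SCP-1 phosphatase catalytic domain, residues 76-261 | buffer or medium = 50 mM Tris acetate pH 5.5, 0.005% Tween-20, 10 mM MgCl2 | incubation = enzyme reaction 45 min at room temperature, colour 5 min, stabilisation 30 min | signal = Phosphate-binding colour reagent, absorbance read at 630 nm | measure = % inhibition at 20 µM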
GRK2 aptamer HTS: blocks RNA aptamer binding to human GRK2 | AID 488847 | P25098 | actives 0.59% (n = 330,000) | inhibition of aptamer binding, % at 10 µM | bead flow cytometry, FAM-aptamer displacement from GRK2;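 active = inhibition of aptamer binding above 40%, roughly 3 SD of noise, on plates passing a quality check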;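 also: median bead fluorescence of bound FAM aptamer so fluorescent compounds give negative values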
SUMO1 PPI mod: modulators of human SUMO1-mediated protein-protein interactions. SUMO1 binding to a labelled peptide, TR-FRET, 1 h. actives 0.33% (n = 360,000). inhibition, % at 20 µM. P63165; in the data active = inhibition above about 37%
Target sequence (P63165 whole entry, looked up): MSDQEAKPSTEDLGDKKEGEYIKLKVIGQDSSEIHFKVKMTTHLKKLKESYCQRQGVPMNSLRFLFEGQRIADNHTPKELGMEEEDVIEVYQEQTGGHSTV
DNMT1 block: inhibitors of human DNMT1; DNMT1 molecular beacon, Hinp1I cleavage, fluorescence; inhibition (reported as % activation of signal), % at 10 µM; actives 0.83% (n = 360,000); AID 588458; in the data active = inhibition above about 50%
GRK2 inh confirm: human GRK2 inhibition confirmation, cherry pick 1 | shares compounds with GRK2 aptamer HTS | bead-bound GRK2, FAM-aptamer displacement, flow cytometry | aptamer displacement, % at 10 µM | actives 4% (n = 2,000) | AID 504451;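 active = aptamer displacement above 40%, near three times the noise of non-fluorescent compounds, on plates passing quality checks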;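 also: negative values mostly reflect intrinsic compound fluorescence rather than true enhancement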
Aptamer quench: fluorescent aptamer quenching in GRK2 counter-screen dose response | shares compounds with GRK2 aptamer HTS | Fluorescent RNA aptamer beads, flow cytometry; stronger effect = higher value | fluorescence change (kMESF span), kMESF (concentration not given with the values) | 110 tested, under 10 active;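 active = compounds whose bead fluorescence drops by more than 37 kMESF across the dose range, marking them as dye quenchers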
FAM quench CP1: aptamer fluorescence quenching in GRK2 counter-screen. shares compounds with GRK2 aptamer HTS. fluorescence response (% of DMSO), % at 10 µM. AID 504580. Carboxyfluorescein RNA aptamer on beads, flow cytometry quenching; stronger effect = lower value. 2,000 tested, under 10 active;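 active = compounds that quench the bead-bound fluorescent RNA probe, cutting fluorescence to under half of the solvent control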;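 also: counterscreen run without GRK2 so only probe quenching by compound is measured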
GRK2 CP2: human GRK2 inhibition confirmation, cherry pick 2 | shares compounds with GRK2 aptamer HTS | bead-bound GRK2, FAM-aptamer displacement, flow cytometry | inhibition of aptamer binding, % at 10 µM | 360 tested, under 10 active | AID 504782;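 active = inhibition of aptamer binding above 40%, about triple the noise seen with nonglowing compounds, on plates passing quality control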;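 also: negative values mostly come from compounds that fluoresce themselves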
Aptamer quench 2: quenches fluorescent RNA aptamer, GRK2 hit artifact | shares compounds with GRK2 aptamer HTS | Streptavidin beads, FAM-RNA aptamer fluorescence quenching, flow cytometry | change in fluorescence (kMESF span), kMESF (no concentration beside the values) | 25 tested, under 10 active | AID 504819;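 active = compounds quenching the bead-bound labeled aptamer, with fluorescence dropping by more than 37 kMESF over the dose range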
FAM quench CP2: quenches fluorescent RNA aptamer, GRK2 hit artifact | shares compounds with GRK2 aptamer HTS | carboxyfluorescein RNA aptamer beads, flow cytometry quenching; stronger effect = lower value | fluorescence response vs DMSO, % at 10 µM | 360 tested, under 10 active | AID 588494;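 active = response vs DMSO under 50%, meaning signal dropped by over half, treated as fluorescence quencher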;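 also: labelled aptamer on streptavidin beads without GRK2 as a quench counter-screen; 100% = bead fluorescence of DMSO wells and lower means quenching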
FAM quench DR: quenches fluorescent RNA aptamer, GRK2 hit artifact. AID 588496. 35 tested, under 10 active. Bead-bound FAM RNA aptamer fluorescence quenching, flow cytometry; stronger effect = lower value. shares compounds with GRK2 aptamer HTS. fluorescence ratio to DMSO, % at 11.1 µM;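 active = compounds that dim the fluorescent label, raw bead signal shifting by over 33 units between lowest and highest dose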
Numbers without * were called inactive.

How did CCOC(=O)C1=CCN(S(=O)(=O)c2ccccc2Cl)C1c1ccc(C)cc1 (centres undefined) do in these assays?
LMPTP inh: 2; STEP block: 3; SUMO1 PPI mod: 9; DNMT1 block: -14

How did COc1ccc(-c2nnc3ccc(SCC(=O)NCc4ccco4)nn23)cc1 do in these assays?
LMPTP inh: 0; STEP block: -1; Scp-1 inhibitor: 19; GRK2 aptamer HTS: 2; SUMO1 PPI mod: 0; DNMT1 block: 1

Results for Cc1ccc(C)c(S(=O)(=O)NCc2ccc(C(=O)N3CCCCC3C)cc2)c1 (centres undefined) ?
LMPTP inh: -1; STEP block: 0; Scp-1 inhibitor: -3; GRK2 aptamer HTS: 52*; SUMO1 PPI mod: 3; DNMT1 block: 0; GRK2 inh confirm: 2; FAM quench CP1: 93

How did Cc1ccc2c(c1)Oc1ccc(NC(=O)CCl)cc1C(=O)N2 do in these assays?
LMPTP inh: -1; STEP block: -2; Scp-1 inhibitor: -13; GRK2 aptamer HTS: 41*; SUMO1 PPI mod: -3; DNMT1 block: 7; GRK2 inh confirm: -8; FAM quench CP1: 116

Results for COc1ccccc1N1CCN(C(=O)c2ccc(S(=O)(=O)N3CCCCCC3)cc2)CC1 ?
LMPTP inh: -1; STEP block: -5; Scp-1 inhibitor: -3; GRK2 aptamer HTS: 1; SUMO1 PPI mod: -1; DNMT1 block: -3; GRK2 inh confirm: -2; FAM quench CP1: 97

How did CC1(C(=O)NS(=O)(=O)c2cccs2)CCN1C(=O)CC1CC1 (centres undefined) do in these assays?
LMPTP inh: 0; STEP block: -4; SUMO1 PPI mod: 4; DNMT1 block: 11

How did COc1ccc(CN(C)C[C@@H]2OCCCC[C@H](C)Oc3ccc(NC(=O)Nc4ccc(F)cc4)cc3C(=O)N([C@H](C)CO)C[C@H]2C)cc1 do in these assays?
LMPTP inh: 5; STEP block: 7; SUMO1 PPI mod: 1; DNMT1 block: -13

What do the screens show for `CCOc1ccc(C(=O)Nc2ccc(S(=O)(=O)N3CCOCC3)cc2)cc1OCC`?
LMPTP inh: -1; STEP block: -1; Scp-1 inhibitor: -7; GRK2 aptamer HTS: 0; SUMO1 PPI mod: 4; DNMT1 block: -5

What do the screens show for `CC(C)C[C@@H](CN1CCC[C@@H]1CN1C(=S)NC[C@@H]1Cc1ccc(O)cc1)N1C[C@H](Cc2ccc(O)cc2)N(CC2CCCCCC2)C1=S`?
LMPTP inh: 1; STEP block: 0; SUMO1 PPI mod: 4; DNMT1 block: -56

What do the screens show for `CCOC(=O)c1ccccc1NC(=O)Cc1c(C(=O)O)n(C)c2ccccc12`?
LMPTP inh: -2; STEP block: 2; Scp-1 inhibitor: -15; GRK2 aptamer HTS: 50*; SUMO1 PPI mod: 5; DNMT1 block: 3; GRK2 inh confirm: -2; FAM quench CP1: 95

Results for O=[N+]([O-])c1cc(/C=N/Nc2nc3ccccc3[nH]2)c(O)cc1O ?
Scp-1 inhibitor: 56*; GRK2 aptamer HTS: 45*; GRK2 inh confirm: 5; FAM quench CP1: 111

Results for COc1cc(C=c2c3ccccc3n3c2cc(-c2ccccc2)[n+]3C)cc(OC)c1OC ?
LMPTP inh: 8; STEP block: 4; Scp-1 inhibitor: 10; SUMO1 PPI mod: -17; DNMT1 block: 18

How did O=C(O)/C(=C\c1cccc(C(F)(F)F)c1)c1ccc(S(=O)(=O)N2CCCC2)s1 do in these assays?
LMPTP inh: -1; STEP block: -2; Scp-1 inhibitor: 11; GRK2 aptamer HTS: 5; SUMO1 PPI mod: -4; DNMT1 block: 11

How did COc1ccc(S(=O)(=O)NCC(c2ccc(F)cc2)N2CCN(C)CC2)cc1 (centres undefined) do in these assays?
LMPTP inh: -2; STEP block: -2; Scp-1 inhibitor: -10; GRK2 aptamer HTS: 76*; SUMO1 PPI mod: 1; DNMT1 block: -1; GRK2 inh confirm: 46*; Aptamer quench: 0.2; FAM quench CP1: 100

How did CSc1n[nH]c(NCc2ccc(Cl)cc2)n1 do in these assays?
LMPTP inh: -1; STEP block: 0; Scp-1 inhibitor: -7; GRK2 aptamer HTS: 2; SUMO1 PPI mod: 3; DNMT1 block: 2

How did c1ccc2nc(-c3ccc4c(c3)OCO4)ccc2c1 do in these assays?
LMPTP inh: 3; STEP block: 2; Scp-1 inhibitor: -4; GRK2 aptamer HTS: 2; SUMO1 PPI mod: 1; DNMT1 block: 0

What do the screens show for `CC1(C)CC(N2CCOCC2)=CC(=[N+]2CCOCC2)C1`?
LMPTP inh: -1; STEP block: -1; Scp-1 inhibitor: 2; GRK2 aptamer HTS: 0; SUMO1 PPI mod: 11; DNMT1 block: 0

What do the screens show for `Oc1cccc(-c2ccc3nccn3c2)c1`?
LMPTP inh: 1; STEP block: 3; SUMO1 PPI mod: 1; DNMT1 block: -2

Results for O=C(O)CSc1ncnc2nc[nH]c12 ?
LMPTP inh: -1; STEP block: 0; Scp-1 inhibitor: -14; GRK2 aptamer HTS: 0; SUMO1 PPI mod: 1; DNMT1 block: -1
